# Source: ChEMBL document CHEMBL1811839, “Lindenane disesquiterpenoids with anti-HIV-1 activity from Chloranthus japonicus” (J Nat Prod, 2011)
# Key:
# [1] = system: Human immunodeficiency virus 1; experiment: (§1) Antiviral activity against wild type Human immunodeficiency virus 1 NL 4.3 pseudotyped with VSV-G envelope co-transfected with luciferase gene infected in human 293T cells assessed as inhibition of HIV1 replication administered 15 mins prior to infection measured after 48 hrs post infection by luciferase assay; assay type: functional, organism-based; conditions: Human immunodeficiency virus 1, NL 4.3, HEK-293T
# Summary of the method: (§2)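 VSV-G plasmid co-transfected with env-deficient pNL4-3.luc.R-E vector (wild-type, RT-K103N or RT-Y181C) into 293T cells by modified Ca3(PO4)2 method; medium changed 16 h post-transfection; virion supernatant harvested 48 h, 0.45 μm filtered, p24 ELISA-quantified and diluted to 0.2 ng p24/mL. Target 293T cells plated 6 × 10^4/well a day before; compounds in DMSO added 15 min before infection; luciferase in lysates read 48 h post-infection; EFV positive control.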
# [2] = system: Human immunodeficiency virus 1; experiment: as §1, with “against” for “against wild type”, “4.3 harboring reverse transcriptase K103N mutant” for “4.3”, “in” for “in human”; assay type: functional, organism-based; conditions: Human immunodeficiency virus 1, NL 4.3, HEK-293T; summary of the method: as §2
# [3] = system: Human immunodeficiency virus 1; experiment: as §1, with “against” for “against wild type”, “4.3 harboring reverse transcriptase Y181C mutant” for “4.3”, “in” for “in human”; assay type: functional, organism-based; conditions: Human immunodeficiency virus 1, NL 4.3, HEK-293T; summary of the method: as §2
# [4] = Cytotoxicity against human C8166 cells by MTT assay; assay type: cell-based
# Summary of the method: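 MTT assay on C8166 cells yielding CC50.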
# [5] = Therapeutic index, ratio of CC50 for against human C8166 cells to EC50 for HIV-1; assay type: cell-based; conditions: read-out: Ratio CC50/EC50
# [6] = system: Human immunodeficiency virus 1; experiment: Antiviral activity against Human immunodeficiency virus 1 assessed as inhibition of virus-induced cytopathic effects by cell based assay; assay type: functional, organism-based
# Summary of the method: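 HIV-1 cytopathic-effect inhibition assay yielding EC50; AZT positive control.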
Structure (SMILES),EC50 [1] [nM],EC50 [2] [nM],EC50 [3] [nM],CC50 [4] [nM],selectivity ratio [5],EC50 [6] [nM]
C/C=C(\C)C(=O)OCC1=C2C[C@H]3[C@H](O)[C@H]4C[C@H]4[C@]3(C)[C@@H]3C[C@@]4(O)C5=C(/C(=C(/C)C(=O)OC)C(=O)[C@H](O)[C@@]5(C)[C@@H]5C[C@@H]54)[C@]23OC1=O [SHIZUKAOL C],980,1360,1000,89,5.56,16
COC(=O)/C(C)=C1\C(=O)[C@H](O)[C@]2(C)C3=C(C[C@@H]4[C@]5(OC(=O)C6=C5C[C@H]5[C@](O)(COC(=O)/C(C)=C/COC(=O)CCC(=O)OC6)[C@H]6C[C@H]6[C@]45C)[C@H]31)[C@H]1C[C@H]12 [SHIZUKAOL B],220,470,500,20,14.4,1.4
Cc1cn([C@H]2C[C@H](N=[N+]=[N-])[C@@H](CO)O2)c(=O)[nH]c1=O [ZIDOVUDINE],–,–,–,–,1.02e+06,–
O=C1Nc2ccc(Cl)cc2[C@@](C#CC2CC2)(C(F)(F)F)O1 [EFAVIRENZ],–,24,2,–,–,–
COC(=O)/C(C)=C1\C(=O)[C@H](O)[C@]2(C)C3=C(C[C@@H]4[C@]5(OC(=O)C6=C5C[C@H]5[C@](O)(COC(=O)/C=C(\C)COC(=O)[C@@H](O)CC(=O)OC6)[C@H]6C[C@H]6[C@]45C)[C@H]31)[C@H]1C[C@H]12 [SHIZUKAOL H],830,2350,860,22,6.67,3.3
COC(=O)/C(C)=C1\C(=O)[C@H](O)[C@]2(C)C3=C(C[C@@H]4[C@]5(OC(=O)C6=C5C[C@H]5[C@](O)(COC(=O)/C=C(\C)COC(=O)CCC(=O)OC6)[C@H]6C[C@H]6[C@]45C)[C@H]31)[C@H]1C[C@H]12 [SHIZUKAOL F],110,3390,4050,47,10.9,4.3
